Reference: PMC9306928 (Journal of Veterinary Pharmacology and Therapeutics, 2022)
Where two headings read alike, the source gives them in different places. Marks after values point to notes of the source that are not given here.

How the values were obtained:
COX‐2 = molecular target: T1, COX‐2 (Canis lupus familiaris, UniProt Q8SPQ9); type: cell-based, dog
T1 sequence (Q8SPQ9 18-604): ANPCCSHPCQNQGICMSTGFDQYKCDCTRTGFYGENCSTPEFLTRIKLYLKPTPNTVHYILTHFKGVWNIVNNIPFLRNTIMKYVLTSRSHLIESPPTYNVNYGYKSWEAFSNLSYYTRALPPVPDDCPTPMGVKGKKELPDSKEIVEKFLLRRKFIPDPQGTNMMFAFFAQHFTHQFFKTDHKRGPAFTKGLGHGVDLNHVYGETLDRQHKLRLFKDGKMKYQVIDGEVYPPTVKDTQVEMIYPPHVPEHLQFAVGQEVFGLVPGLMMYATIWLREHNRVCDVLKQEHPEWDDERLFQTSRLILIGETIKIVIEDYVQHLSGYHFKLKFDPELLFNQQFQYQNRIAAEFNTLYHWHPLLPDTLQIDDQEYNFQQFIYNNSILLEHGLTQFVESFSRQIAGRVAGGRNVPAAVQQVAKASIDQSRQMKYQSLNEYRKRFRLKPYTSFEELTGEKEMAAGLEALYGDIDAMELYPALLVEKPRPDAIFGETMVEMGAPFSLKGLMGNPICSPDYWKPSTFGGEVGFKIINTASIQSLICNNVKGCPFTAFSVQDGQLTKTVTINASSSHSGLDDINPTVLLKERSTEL
Method in brief: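 Citrated blood from three male and three female Beagles was held 4–6 h at ca 2–8°C. Duplicates received test compound at final 100, 30, 10, 3, 1, 0.3, 0.1 or 0 µM (one enantiomer max 30 µM; 0.4% DMSO) with LPS 1 µg/ml final, for 24 h at ca 37°C with orbital agitation. Plasma PGE2 was measured by ELISA (1:1000). Per-dog Hill fits gave IC50 and gamma; IC20/IC80 were derived.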

[1] = tested on: PGE2 formation in gastric mucosa; conditions: rat carrageenan model, dose of 40 mg/kg; ref Iñiguez et al. (2010); cited from earlier work
COX‐1/COX‐2 [2] = assay: Selectivity for COX‐2 inhibition; type: cell-based; conditions: dog whole blood, not corrected for blood cell partitioning
Method in brief: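 Selectivity was the quotient of mean IC50 values (six Beagles each) from two canine whole blood assays. One was clotting-induced TXB2 (COX-1; unanticoagulated blood, 1 h, ca 37°C). The other was LPS-induced PGE2 (COX-2; citrated blood, 1 µg/ml LPS, 24 h). Both were read by ELISA and Hill-fitted. IC50 ratios were tested by paired t test, and compounds by one-way ANOVA/Tukey.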

COX‐1 = molecular target: T2, COX‐1 (Canis lupus familiaris, UniProt Q8HZR1); type: cell-based, dog; conditions: Hill equation fit of TXB2 formation; mean of six dogs
T2 sequence (Q8HZR1 28-603): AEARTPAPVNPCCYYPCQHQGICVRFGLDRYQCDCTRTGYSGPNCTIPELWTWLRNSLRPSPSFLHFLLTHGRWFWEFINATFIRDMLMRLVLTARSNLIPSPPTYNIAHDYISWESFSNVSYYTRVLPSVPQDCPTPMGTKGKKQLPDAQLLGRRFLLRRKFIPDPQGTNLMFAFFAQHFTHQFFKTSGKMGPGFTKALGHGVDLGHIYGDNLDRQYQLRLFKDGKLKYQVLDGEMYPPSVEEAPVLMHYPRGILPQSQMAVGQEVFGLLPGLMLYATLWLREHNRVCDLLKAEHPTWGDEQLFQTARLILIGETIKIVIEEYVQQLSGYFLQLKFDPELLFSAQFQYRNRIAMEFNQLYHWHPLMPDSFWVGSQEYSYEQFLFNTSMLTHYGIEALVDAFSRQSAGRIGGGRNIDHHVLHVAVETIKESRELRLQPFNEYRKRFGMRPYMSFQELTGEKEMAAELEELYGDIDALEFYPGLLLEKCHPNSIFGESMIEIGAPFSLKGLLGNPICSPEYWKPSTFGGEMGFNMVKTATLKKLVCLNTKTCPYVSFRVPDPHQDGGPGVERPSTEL
Method in brief: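 Whole blood from six male Beagles was drawn without anticoagulant and used at once. Duplicate incubations received test compound at final 500, 300, 100, 30, 10, 3, 1 or 0 µM (0.4% v/v DMSO) plus PBS, for 1 h at ca 37°C with gentle shaking. Serum TXB2 was measured by ELISA (1:3000, 412 nm). Per-dog 4-parameter Hill fits gave IC50 and gamma, and IC20/IC80 were calculated from these.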

COX‐1/COX‐2 [3] = conditions: cited from earlier work
[4] = whole blood concentration, not corrected for blood cell partitioning
[5] = ref King et al., 2010, McCann et al., 2004

Compound: NS(=O)(=O)c1ccc(N2N=C(C(F)(F)F)C[C@@H]2c2ccc(F)cc2F)cc1 [(R)‐(+)‐Enflicoxib]
- IC50 for COX‐2 inhibition expressed as blood level (COX‐2; [4]): > 12 µg/mL
- IC80 for COX‐2 inhibition expressed as blood level (COX‐2; [4]): > 12 µg/mL

Compound: NS(=O)(=O)c1ccc(N2N=C(C(F)(F)F)C[C@H]2c2ccc(F)cc2F)cc1 [(S)‐(‐)‐Enflicoxib]
- inhibition of PGE2 formation in gastric mucosa [1]: 18%
- Ratio IC50 (COX‐1/COX‐2) (COX‐1/COX‐2 [2]): 3.77‡
- Gamma (sigmoidicity factor), COX‐1 (COX‐1): 1.8
- Gamma (sigmoidicity factor), COX‐2 (COX‐2; Hill equation fit of PGE2 formation, mean of six dogs): 2.7

Compound: CC(C(=O)O)c1ccc2c(c1)[nH]c1ccc(Cl)cc12 (stereo not shown) [carprofen]
- COX‐2 selectivity ratio (COX‐1/COX‐2 [3]; ref Briedeau et al., 2001): ~6.5

Compound: COc1ccc(-c2cc(C(F)F)nn2-c2ccc(S(N)(=O)=O)cc2)cc1F [deracoxib]
- COX‐2 selectivity ratio (COX‐1/COX‐2 [3]; [5]): 48.5

Compound: CC1(C)OC(=O)C(OCC2CC2)=C1c1ccc(S(C)(=O)=O)cc1 [firocoxib]
- COX‐2 selectivity ratio (COX‐1/COX‐2 [3]; [5]): 384

Compound: CCc1ccc(Nc2c(F)c(F)cc(F)c2F)c(CC(=O)O)c1 [robenacoxib]
- COX‐2 selectivity ratio (COX‐1/COX‐2 [3]; [5]): 129
